Experimental data published in ChEMBL document CHEMBL2380217, “Design, synthesis, and biological evaluation of aminoalkylindole derivatives as cannabinoid receptor ligands with potential for treatment of alcohol abuse” (J Med Chem, 2013).
pIC50, pKi: −log10 of the molar value. The source made the active and inactive calls. No cut-off for these calls is given here.

Assays:
[1] = target: Cannabinoid receptor 2 (Mus musculus) (UniProt P47936); assay: Displacement of [3H]CP-55940 from mouse […] CB2 receptor at 1 uM after 90 mins by scintillation counting analysis; type: tissue-based
How it was run: (§1)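 Buffer: 50 mM Tris, 0.05% BSA, 0.1% ethanol; triplicate. Non-specific binding with 10 μM WIN-55,212-2. Bound ligand collected by GF/B filtration and counted by liquid scintillation. Specific binding expressed as % of that without competitor.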

[2] = target: Cannabinoid receptor 1 (Mus musculus) (UniProt P47746); assay: Displacement of [3H]CP-55940 from mouse brain CB1 receptor at 1 uM after 90 mins by scintillation counting analysis; type: tissue-based; how it was run: as §1
[3] = target: Cannabinoid receptor 1 (Mus musculus) (UniProt P47746); assay: Agonist activity at CB1 receptor in mouse Neuro2a cells assessed as inhibition of forskolin-stimulated adenylyl cyclase activity at 10 uM after 15 mins by liquid scintillation spectrophotometry; type: functional, cell-based
How it was run: (§2)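 Neuro2A-WT (endogenous CB1), CHO-hCB2 or CHO-WT cells, 4 million per well, attached overnight. Labelled 4 h at 37 °C with [3H]adenine 2.5 μCi/mL plus 0.5 mM IBMX. Then 15 min at 37 °C in KRH buffer with 0.5 mM IBMX, 10 μM forskolin, and vehicle (0.2% ethanol) or compound (0.1 nM–10 μM), triplicate. Stopped with HCl; [3H]cAMP isolated on acidic alumina, counted by scintillation. Expressed as % of vehicle cAMP. Antagonist added 5 min before agonist.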

Cannabinoid receptor 2 [4] = target: T1, Cannabinoid receptor 2 (Homo sapiens, UniProt P34972); assay: Agonist activity at human CB2 receptor transfected in CHO cells assessed as inhibition of forskolin-stimulated adenylyl cyclase activity at 10 uM after 15 mins by liquid scintillation spectrophotometry; type: functional, cell-based; how it was run: as §2
Mus musculus [5] = assay: Reduction in ethyl alcohol preference in Swiss mouse at 10 mg/kg, ip for 10 days; type: functional, organism-based; design: dose 10 mg/kg
How it was run: (§3)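 Male NIH Swiss mice in a two-bottle home-cage choice, 10% (v/v) ethanol vs water, 24 h access. Intake read twice weekly and bottle positions switched. Preference = ethanol/total fluid × 100. After stable baseline (<10% variation over 3 days), 10 mg/kg i.p. daily for 10 days. Vehicle: 8% Tween/92% water, given for 10 days. Body weight tracked.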

Mus musculus [6] = assay: Toxicity in Swiss mouse assessed as alteration in total fluid intake at 10 mg/kg, ip for 10 days; type: organism-based; design: dose 10 mg/kg, route intraperitoneal; details: in vivo, 240 h; how it was run: as §3
Mus musculus [7] = assay: Inhibition of ethyl alcohol-induced conditioned place preference in Swiss mouse at 10 mg/kg, ip administered 1 hr prior to ethyl alcohol pairing; type: functional, organism-based; design: dose 10 mg/kg
How it was run: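 Male NIH Swiss mice in 3-compartment chambers. 30-min pre-test to find preferred side. Then Mon–Thu daily: saline in the preferred side (30 min) and, ~4 h later, 2 g/kg ethanol in the non-preferred side (30 min). Compound 10 mg/kg given 1 h before each ethanol pairing. Friday post-test; score = post minus pre time on the ethanol side. One-way ANOVA with Tukey.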

Mus musculus [8] = assay: Toxicity in Swiss mouse assessed as reduction in body weight at 10 mg/kg, ip for 10 days; type: organism-based; design: dose 10 mg/kg, route intraperitoneal; details: in vivo, 240 h; how it was run: as §3
[9] = target: Cannabinoid receptor 1 (Mus musculus) (UniProt P47746); assay: Antagonist activity at CB1 receptor in mouse Neuro2a cells assessed as forskolin-stimulated adenylyl cyclase activity at 1 uM after 15 mins by liquid scintillation spectrophotometry in presence of JWH-073; type: functional, cell-based; how it was run: as §2
CHO = assay: Effect on adenylyl cyclase activity in wild type CHO cells at 10 uM; type: cell-based; details: Cricetulus griseus; how it was run: as §2
Mus musculus [10] = assay: Antagonist activity at CB1 receptor in Swiss mouse assessed as reduction in hypothermic effect at 10 mg/kg, ip administered 30 mins prior to JWH-073 addition; type: functional, organism-based; design: dose 10 mg/kg
How it was run: (§4)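 Male NIH Swiss mice (25–30 g) with glass-encapsulated radiotelemetry probes implanted in the peritoneal cavity; at least 7 days of recovery, housed singly. Baseline recorded for at least 1 hr, then i.p. injection of drug or vehicle. […] Groups of 4–8. One-way ANOVA with Tukey.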

Cannabinoid receptor 2 [11] = target: T1, Cannabinoid receptor 2; assay: Agonist activity at human CB2 receptor transfected in CHO cells assessed as inhibition of forskolin-stimulated adenylyl cyclase activity after 15 mins by liquid scintillation spectrophotometry; type: functional, cell-based; how it was run: as §2
Cannabinoid receptor 1 = Cannabinoid receptor 1 (Mus musculus, UniProt P47746); assay: Agonist activity at CB1 receptor in mouse Neuro2a cells assessed as inhibition of forskolin-stimulated adenylyl cyclase activity after 15 mins by liquid scintillation spectrophotometry; type: functional, cell-based
How it was run: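 Neuro2A cells with endogenous CB1, plated overnight to 80–90% confluency, labelled 4 h at 37 °C with [3H]adenine (2.5 μCi/mL) plus 0.5 mM IBMX. Then 15 min at 37 °C in Krebs Ringer HEPES with 0.5 mM IBMX, 10 μM forskolin and compound (0.1 nM–10 μM; 10 μM for the screen) or 0.2% ethanol vehicle, in triplicate. HCl stop, alumina column. [3H]cAMP is given as % of vehicle.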

Mus musculus [12] = assay: Agonist activity at CB1 receptor in Swiss mouse assessed as hypothermic effect at 10 mg/kg, ip; type: functional, organism-based; design: dose 10 mg/kg; how it was run: as §4

Cannabinoid receptor 2 (Mus musculus), sequence (P47936 whole entry): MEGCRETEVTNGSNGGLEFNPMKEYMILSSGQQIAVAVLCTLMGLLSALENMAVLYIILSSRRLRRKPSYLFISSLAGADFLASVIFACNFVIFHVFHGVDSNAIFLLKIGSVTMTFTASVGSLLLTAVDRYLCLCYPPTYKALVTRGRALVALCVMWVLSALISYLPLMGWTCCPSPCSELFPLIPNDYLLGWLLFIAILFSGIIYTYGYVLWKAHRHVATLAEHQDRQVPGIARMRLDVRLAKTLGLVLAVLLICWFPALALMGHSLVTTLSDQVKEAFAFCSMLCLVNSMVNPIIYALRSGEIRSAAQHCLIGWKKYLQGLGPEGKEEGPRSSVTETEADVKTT
Cannabinoid receptor 1, sequence (P47746 whole entry): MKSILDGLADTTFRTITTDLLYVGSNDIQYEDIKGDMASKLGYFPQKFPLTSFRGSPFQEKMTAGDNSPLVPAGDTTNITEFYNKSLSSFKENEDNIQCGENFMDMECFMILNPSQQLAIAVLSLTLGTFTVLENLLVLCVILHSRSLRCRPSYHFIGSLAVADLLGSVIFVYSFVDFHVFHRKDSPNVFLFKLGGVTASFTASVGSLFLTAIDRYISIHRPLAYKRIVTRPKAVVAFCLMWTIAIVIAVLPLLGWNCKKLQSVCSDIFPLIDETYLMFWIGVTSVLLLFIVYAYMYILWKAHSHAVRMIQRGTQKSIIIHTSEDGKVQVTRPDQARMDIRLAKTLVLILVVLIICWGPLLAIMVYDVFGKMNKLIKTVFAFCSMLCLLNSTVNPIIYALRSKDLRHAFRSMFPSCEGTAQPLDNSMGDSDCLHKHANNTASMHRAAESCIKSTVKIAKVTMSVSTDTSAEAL
Cannabinoid receptor 1 (Mus musculus), sequence (P47746 whole entry): as above
T1 sequence (P34972 whole entry): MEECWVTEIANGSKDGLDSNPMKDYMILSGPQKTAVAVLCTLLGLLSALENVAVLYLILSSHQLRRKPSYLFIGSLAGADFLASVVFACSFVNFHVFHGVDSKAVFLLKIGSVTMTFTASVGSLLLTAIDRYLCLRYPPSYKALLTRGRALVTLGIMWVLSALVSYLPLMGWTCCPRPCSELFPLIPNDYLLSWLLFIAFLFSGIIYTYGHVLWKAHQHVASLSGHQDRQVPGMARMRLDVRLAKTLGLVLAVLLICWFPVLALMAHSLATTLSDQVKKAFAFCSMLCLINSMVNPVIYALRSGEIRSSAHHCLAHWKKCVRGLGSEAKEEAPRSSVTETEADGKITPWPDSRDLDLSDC

| SMILES | Activity [1] | Activity [2] | inhibition [3] | inhibition (Cannabinoid receptor 2 [4]) | further results |
| --- | --- | --- | --- | --- | --- |
| CCCCn1cc(-c2cccc3ccccc23)c2cccc(OC)c21 | 97% | 98% | 39% | 37% |  |
| Cc1c(C(=O)NN2CCCCC2)nn(-c2ccc(Cl)cc2Cl)c1-c1ccc(Cl)cc1 [RIMONABANT] |  |  |  |  | Activity (Mus musculus [5]): Active; Activity (Mus musculus [6]): Toxic; Activity (Mus musculus [7]): Active; Activity (Mus musculus [8]): Toxic |
| CCCCn1cc(C(=O)Cc2ccc(F)cc2)c2cccc(CC)c21 | 88% | 63% |  |  |  |
| CCCCn1cc(C(=O)Cc2ccc(F)cc2)c2cccc(O)c21 | 10% | 29% |  |  |  |
| CCCCn1cc(C(=O)Cc2cccc3ccccc23)c2cccc(OC)c21 | 91% | 81% | 34% |  |  |
| CCCCn1cc(C(=O)Cc2cccc(F)c2F)c2cccc(OC)c21 | 97% | 80% | 35% | -6% |  |
| CCCCCCC(C)(C)c1ccc([C@@H]2C[C@H](O)CC[C@H]2CCCO)c(O)c1 |  |  | 45% |  |  |
| CCCCn1cc(C(=O)Cc2cccc3ccccc23)c2cccc(O)c21 | 21% | 37% |  |  |  |
| CCCCn1cc(-c2ccc3ccccc3c2)c2cccc(OC)c21 | 91% | 82% | 16% | 20.8% | Activity (Mus musculus [5]): Active; Activity [9]: Active; Activity (Mus musculus [6]): Toxic; Activity (Mus musculus [7]): Active; Activity (Mus musculus [8]): Non-toxic; Activity (CHO): inactive; Activity (Mus musculus [10]): Active |
| CCCCn1cc(C(=O)c2cccc3ccccc23)c2cccc(O)c21 | 90% | 99% | 55% | 38% | pKi (Cannabinoid receptor 2 [11]): 7.11; pIC50 (Cannabinoid receptor 1): 6.65; pKi (Cannabinoid receptor 1): 7.62 |
| CCCCn1cc(C(=O)c2cccc3ccccc23)c2cc(O)ccc21 | 91% | 97% | 39% | 37% |  |
| CCCCn1cc(C(=O)Cc2ccccc2)c2cccc(O)c21 | 20% | 21% |  |  |  |
| CCCCn1cc(C(=O)c2cccc3ccccc23)c2ccccc21 |  |  |  |  | Activity (Mus musculus [12]): Active; pKi (Cannabinoid receptor 2 [11]): 8.01; pKi (Cannabinoid receptor 1): 7.89 |
| CCCCn1cc(C(=O)Cc2ccc(F)c(F)c2)c2cccc(OC)c21 | 80% | 41% |  |  |  |
| CCCCn1cc(Cc2cccc3ccccc23)c2cccc(OC)c21 | 97% | 90% | 18% | 33% | Activity (Mus musculus [5]): Active; Activity [9]: Active; Activity (Mus musculus [6]): Toxic; Activity (Mus musculus [7]): Active; Activity (Mus musculus [8]): Non-toxic; Activity (CHO): inactive; Activity (Mus musculus [10]): Active |
| CCCCn1cc(C(=O)Cc2ccc(OC)cc2)c2cccc(OC)c21 | 64% | 38% |  |  |  |
| CCCCn1cc(C(=O)c2ccc(F)cc2)c2cccc(OC)c21 | 99% | 84% | 45% | 38% |  |
| CCCCn1cc(C(=O)Cc2ccccc2F)c2cccc(OC)c21 | 99% | 84% | 45% | 1% |  |
| CCCCn1cc(C(=O)Cc2cccc(F)c2)c2cccc(OC)c21 | 91% | 63% |  |  |  |
| CCCCn1cc(C(=O)Cc2ccccc2)c2cccc(OC)c21 | 91% | 69% | 34% | 16% |  |
| CCCCn1cc(C(=O)Cc2ccc(F)cc2)c2cccc(OC)c21 | 80% | 55% | -4% | 22% |  |
| COc1cccc2c(C(=O)c3cccc4ccccc34)cn(CCN3CCOCC3)c12 | 100% | 100% | 39% | 37% |  |
| CC1=CC[C@@H]2[C@@H](C1)c1c(O)cc(CC#CCCCNS(C)(=O)=O)cc1OC2(C)C |  |  |  |  | Activity [9]: Active |
| CCCCn1cc(C(=O)c2cccc3ccccc23)c2cc(OC)ccc21 | 90% | 90% | 47% | 31% |  |
| CCCCn1cc(C(=O)Cc2ccc(O)cc2)c2cccc(O)c21 | 10% | 10% |  |  |  |
| CCCCn1cc(C(=O)c2cccc3ccccc23)c2cccc(OC)c21 | 100% | 93% | 51% | 52% |  |
